From paper PMC10651775 (Blood, 2022)
Counter-ions that a name gives are not always drawn. Like-named read-outs stand apart in the source and are kept apart here.

Key:
patients with R/R ATL [1] = assay type: in vivo, human
Procedure, shortened: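 Adults with R/R ATL (acute, lymphoma or unfavourable chronic type) took oral test compound (EZH1/EZH2 inhibitor) 200 mg once daily, fasting, in continuous 28-day cycles until progression or unacceptable toxicity; 50 mg if on strong CYP3A plus P-gp inhibitors. An independent committee assessed response at week 4, then every 8 weeks, then every 12 weeks after week 48, using modified ATL criteria without the ≥4-week persistence requirement.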

patients with R/R ATL [2] = assay: Phase 2 trial of valemetostat: investigator-assessed response; assay type: in vivo, human; conditions: 7/25 (CR plus CRu)
Procedure, shortened: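 Investigator-assessed response in patients given ≥1 dose of oral test compound, 200 mg once daily, fasting, 28-day cycles. Nodal/extranodal lesions were measured by CT as sums of products of greatest diameters, skin by visual review and modified severity-weighted assessment tool, and blood by white cell, lymphocyte and abnormal lymphocyte counts. ORR was the proportion with best response CR, CRu or PR, with a Clopper-Pearson 90% CI.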

[3] = Plasma valemetostat pharmacokinetics, noncompartmental analysis; assay type: in vivo, human; conditions: Mean (SD); for AUC / Cmax: human, plasma, oral, 200 mg; for AUC: AUCtau, Cycle 1 day 15 (steady state)
Procedure, shortened: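 Patients took oral test compound, 200 mg once daily, fasting. Serial and trough blood samples were taken for plasma drug levels. Total and unbound drug were measured at steady state on cycle 1 day 15. Accumulation ratio was derived from AUC over the dosing interval.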

ATL cell = conditions: compared with tazemetostat and GSK126; cited from earlier work
[4] = IEAC best response, ATL subtype Acute, N=16
[5] = IEAC best response, ATL subtype Lymphoma, N=6
[6] = IEAC best response, ATL subtype Unfavorable chronic, N=3
[7] = IEAC best response, All patients, N=25
[8] = IEAC best response, Disease site Nodal or extranodal lesions, N=20
[9] = IEAC best response, Disease site Peripheral blood, N=9
[10] = IEAC best response, Disease site Skin lesions, N=7
[11] = IEAC best response, Disease status Recurrent, N=6
[12] = IEAC best response, Disease status Refractory, N=11
[13] = IEAC best response, Disease status Relapsed, N=8
[14] = IEAC best response, Prior lenalidomide treatment No, N=17
[15] = IEAC best response, Prior lenalidomide treatment Yes, N=8
[16] = IEAC best response, Prior mogamulizumab treatment No, N=1
[17] = IEAC best response, Prior mogamulizumab treatment Yes, N=24

For Cc1cc(C)c(CNC(=O)c2cc(Cl)c3c(c2C)O[C@@](C)([C@H]2CC[C@H](N(C)C)CC2)O3)c(=O)[nH]1 [valemetostat, Valemetostat tosylate], the “ORR in nodal or extranodal lesions” value (patients with R/R ATL [1]; IEAC) was 50%, the CR (patients with R/R ATL [1]; [4]) was 5 (31.3) n (%) and the CRu (patients with R/R ATL [1]; [4]) was 0 n (%). For the same compound, the ORR (patients with R/R ATL [1]; [4]) was 10 (62.5) n (%), the PD (patients with R/R ATL [1]; [4]) was 2 (12.5) n (%) and the PR (patients with R/R ATL [1]; [4]) was 5 (31.3) n (%). For the same compound, the CR (patients with R/R ATL [1]; [5]) was 0 n (%), the CRu (patients with R/R ATL [1]; [5]) was 0 n (%) and the ORR (patients with R/R ATL [1]; [5]) was 1 (16.7) n (%). For the same compound, the PD (patients with R/R ATL [1]; [5]) was 0 n (%), the PR (patients with R/R ATL [1]; [5]) was 1 (16.7) n (%) and the CR (patients with R/R ATL [1]; [6]) was 0 n (%). The CRu (patients with R/R ATL [1]; [6]) was 0 n (%), the ORR (patients with R/R ATL [1]; [6]) was 1 (33.3) n (%) and the PD (patients with R/R ATL [1]; [6]) was 1 (33.3) n (%). For the same compound, the PR (patients with R/R ATL [1]; [6]) was 1 (33.3) n (%), the CR (patients with R/R ATL [1]; [7]) was 5 (20.0) n (%) and the CRu (patients with R/R ATL [1]; [7]) was 0 n (%). For the same compound, the ORR (patients with R/R ATL [1]; [7]) was 12 (48.0) n (%), the PD (patients with R/R ATL [1]; [7]) was 3 (12.0) n (%) and the PR (patients with R/R ATL [1]; [7]) was 7 (28.0) n (%). The CR (patients with R/R ATL [1]; [8]) was 6 (30.0) n (%), the CRu (patients with R/R ATL [1]; [8]) was 2 (10.0) n (%) and the ORR (patients with R/R ATL [1]; [8]) was 10 (50.0) n (%). The PD (patients with R/R ATL [1]; [8]) was 3 (15.0) n (%), the PR (patients with R/R ATL [1]; [8]) was 2 (10.0) n (%) and the CR (patients with R/R ATL [1]; [9]) was 2 (22.2) n (%). The ORR (patients with R/R ATL [1]; [9]) was 8 (88.9) n (%), the PD (patients with R/R ATL [1]; [9]) was 0 n (%) and the PR (patients with R/R ATL [1]; [9]) was 6 (66.7) n (%). For the same compound, the CR (patients with R/R ATL [1]; [10]) was 1 (14.3) n (%), the PD (patients with R/R ATL [1]; [10]) was 0 n (%) and the PR (patients with R/R ATL [1]; [10]) was 2 (28.6) n (%). The CR (patients with R/R ATL [1]; [11]) was 1 (16.7) n (%), the CRu (patients with R/R ATL [1]; [11]) was 0 n (%) and the ORR (patients with R/R ATL [1]; [11]) was 4 (66.7) n (%). For the same compound, the PD (patients with R/R ATL [1]; [11]) was 0 n (%), the PR (patients with R/R ATL [1]; [11]) was 3 (50.0) n (%) and the CR (patients with R/R ATL [1]; [12]) was 3 (27.3) n (%). For the same compound, the CRu (patients with R/R ATL [1]; [12]) was 0 n (%), the ORR (patients with R/R ATL [1]; [12]) was 5 (45.5) n (%) and the PD (patients with R/R ATL [1]; [12]) was 2 (18.2) n (%). The PR (patients with R/R ATL [1]; [12]) was 2 (18.2) n (%), the CR (patients with R/R ATL [1]; [13]) was 1 (12.5) n (%) and the CRu (patients with R/R ATL [1]; [13]) was 0 n (%). For the same compound, the ORR (patients with R/R ATL [1]; [13]) was 3 (37.5) n (%), the PD (patients with R/R ATL [1]; [13]) was 1 (12.5) n (%) and the PR (patients with R/R ATL [1]; [13]) was 2 (25.0) n (%). The CR (patients with R/R ATL [1]; [14]) was 5 (29.4) n (%), the CRu (patients with R/R ATL [1]; [14]) was 0 n (%) and the ORR (patients with R/R ATL [1]; [14]) was 8 (47.1) n (%). The PD (patients with R/R ATL [1]; [14]) was 2 (11.8) n (%), the PR (patients with R/R ATL [1]; [14]) was 3 (17.6) n (%) and the CR (patients with R/R ATL [1]; [15]) was 0 n (%). The CRu (patients with R/R ATL [1]; [15]) was 0 n (%), the ORR (patients with R/R ATL [1]; [15]) was 4 (50.0) n (%) and the PD (patients with R/R ATL [1]; [15]) was 1 (12.5) n (%). For the same compound, the PR (patients with R/R ATL [1]; [15]) was 4 (50.0) n (%), the CR (patients with R/R ATL [1]; [16]) was 1 (100.0) n (%) and the CRu (patients with R/R ATL [1]; [16]) was 0 n (%). For the same compound, the ORR (patients with R/R ATL [1]; [16]) was 1 (100.0) n (%), the PD (patients with R/R ATL [1]; [16]) was 0 n (%) and the PR (patients with R/R ATL [1]; [16]) was 0 n (%). For the same compound, the CR (patients with R/R ATL [1]; [17]) was 4 (16.7) n (%), the CRu (patients with R/R ATL [1]; [17]) was 0 n (%) and the ORR (patients with R/R ATL [1]; [17]) was 11 (45.8) n (%). The PD (patients with R/R ATL [1]; [17]) was 3 (12.5) n (%), the PR (patients with R/R ATL [1]; [17]) was 7 (29.2) n (%) and the “median TTR (time to response)” value (patients with R/R ATL [1]; IEAC-assessed, range 1.0-5.6 months) was 1.4 months. It also gave an ORR by subtype (patients with R/R ATL [1]; IEAC, acute (10/16)) of 62.5%, a CR rate (patients with R/R ATL [1]; IEAC, all patients (5/25)) of 20.0% and a PR rate (patients with R/R ATL [1]; IEAC, all patients (7/25)) of 28.0%. The “TCR (tumor control rate)” value (patients with R/R ATL [1]; IEAC, best response CR, CRu, PR or SD, 95% CI 68.8-97.5) was 88.0%, the ORR by subtype (patients with R/R ATL [1]; IEAC, lymphoma (1/6)) was 16.7% and the ORR (patients with R/R ATL [1]; IEAC, patients pretreated with mogamulizumab (11/24), 90% CI 28.2-64.2) was 45.8%. For the same compound, the ORR (patients with R/R ATL [1]; IEAC, patients refractory to mogamulizumab-containing therapies (3/6)) was 50.0%, the ORR (patients with R/R ATL [1]; IEAC, patients with prior lenalidomide treatment (4/8), 90% CI 15.7-84.3) was 50% and the “ORR by disease status” value (patients with R/R ATL [1]; IEAC, recurrent (4/6)) was 66.7%. The “ORR by disease status” value (patients with R/R ATL [1]; IEAC, refractory disease (5/11)) was 45.5%, the “ORR by disease status” value (patients with R/R ATL [1]; IEAC, relapsed (3/8)) was 37.5% and the ORR by subtype (patients with R/R ATL [1]; IEAC, unfavorable chronic (1/3)) was 33.3%. For the same compound, the “centrally reviewed IEAC-assessed ORR” value (patients with R/R ATL [1]; all patients (12/25), 90% CI 30.5-65.9) was 48.0%, the “responders with an ongoing response” value (patients with R/R ATL [1]; at data cutoff (6/12)) was 50% and the “patients who achieved SD able to receive valemetostat for ≥6 months” value (patients with R/R ATL [1]; following treatment initiation) was 4 of 10. The “median PFS” value (patients with R/R ATL [1]; immature, 95% CI 3.0 months to not estimable) was 7.4 months, the “median OS” value (patients with R/R ATL [1]; immature, 95% CI 6.5-16.4 months) was 16.4 months and the “responses converted from PR to CR” value (patients with R/R ATL [1]; in vivo) was 2 patients. For the same compound, the “investigator-assessed CR rate” value (patients with R/R ATL [2]) was 28.0%, the “Rac (accumulation ratio for AUCtau)” value ([3]; Total, Cycle 1 day 15) was 1.19 and the “Rac (accumulation ratio for AUCtau)” value ([3]; Unbound, Cycle 1 day 15) was 1.27. For the same compound, the AUC ([3]; Total) was 20800 ng·h/mL, the AUC ([3]; Unbound) was 584 ng·h/mL and the Cmax ([3]; Total valemetostat, Cycle 1 day 1, 200 mg once daily) was 2230 ng/mL. For the same compound, the Cmax ([3]; Total valemetostat, Cycle 1 day 15) was 2300 ng/mL, the Cmax ([3]; Unbound valemetostat, Cycle 1 day 1) was 81.7 ng/mL and the Cmax ([3]; Unbound valemetostat, Cycle 1 day 15) was 84.9 ng/mL. For the same compound, the “attenuation of ATL cell growth in vitro” value (ATL cell) was “greater attenuation of ATL cell growth in vitro at lower concentrations than tazemetostat and GSK126”.
